Assay results as given in ChEMBL document CHEMBL5149991 (J Med Chem, 2021).
pEC50, pKd, pKi: −log10 of the molar value.

Assays:
[1] = target: T1, Histamine H2 receptor (Homo sapiens, UniProt P25021); assay: Agonist activity at human histamine H2 receptor stably expressed in HEK293T cells co-expressing NlucN-mGs/hH2R-NlucC assessed as induction of mini-Gs protein recruitment using furimazine as substrate measured for 45 mins by luminescence assay
[2] = target: T2, D(3) dopamine receptor (Homo sapiens, UniProt P35462); assay: Agonist activity at human D3 receptor stably expressed in HEK293T cells co-expressing ElucN-betaarr2 hD3R-ElucC by beta-arrestin2 recruitment assay; type: functional, cell-based
T2 sequence (P35462 whole entry): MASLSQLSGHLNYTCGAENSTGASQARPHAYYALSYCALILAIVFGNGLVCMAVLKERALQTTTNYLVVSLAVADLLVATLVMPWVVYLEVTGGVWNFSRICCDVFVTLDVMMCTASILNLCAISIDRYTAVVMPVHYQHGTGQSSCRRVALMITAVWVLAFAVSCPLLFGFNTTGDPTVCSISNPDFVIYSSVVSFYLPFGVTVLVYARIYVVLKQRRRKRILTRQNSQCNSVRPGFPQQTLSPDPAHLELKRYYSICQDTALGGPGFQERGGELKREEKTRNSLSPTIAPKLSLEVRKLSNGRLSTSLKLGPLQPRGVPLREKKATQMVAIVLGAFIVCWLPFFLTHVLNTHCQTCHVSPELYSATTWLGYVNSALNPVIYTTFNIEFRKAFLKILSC

[3] = target: Histamine H1 receptor (Homo sapiens, UniProt P35367)
Sequence of Histamine H1 receptor (P35367 whole entry): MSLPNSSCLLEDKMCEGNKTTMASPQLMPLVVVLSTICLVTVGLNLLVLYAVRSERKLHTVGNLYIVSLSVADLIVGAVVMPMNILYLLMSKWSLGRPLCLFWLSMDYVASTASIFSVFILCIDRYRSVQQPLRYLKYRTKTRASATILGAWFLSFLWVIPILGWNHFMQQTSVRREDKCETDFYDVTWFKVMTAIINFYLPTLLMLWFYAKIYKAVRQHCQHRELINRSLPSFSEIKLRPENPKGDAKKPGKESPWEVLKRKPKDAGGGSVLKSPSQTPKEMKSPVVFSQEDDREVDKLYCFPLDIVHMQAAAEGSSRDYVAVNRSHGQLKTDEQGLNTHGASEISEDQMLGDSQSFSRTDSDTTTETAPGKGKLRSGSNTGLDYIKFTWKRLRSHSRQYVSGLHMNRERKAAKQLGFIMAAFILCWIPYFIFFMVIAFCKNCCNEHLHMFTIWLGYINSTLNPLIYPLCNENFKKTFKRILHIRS

[4] = target: T1, Histamine H2 receptor; assay: Agonist activity at human histamine H2 receptor stably expressed in HEK293T cells co-expressing ARRB2 incubated for 60 mins by beta-arrestin2 recruitment assay; type: functional, cell-based
[5] = target: T3, D(2) dopamine receptor (Homo sapiens, UniProt P14416); type: functional, cell-based, HEK293T;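 note: agonist mode, β-arrestin2 recruitment to the human D2 long isoform stably expressed in HEK293T cells, read by split luciferase complementation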
T3 sequence (P14416 whole entry, canonical isoform): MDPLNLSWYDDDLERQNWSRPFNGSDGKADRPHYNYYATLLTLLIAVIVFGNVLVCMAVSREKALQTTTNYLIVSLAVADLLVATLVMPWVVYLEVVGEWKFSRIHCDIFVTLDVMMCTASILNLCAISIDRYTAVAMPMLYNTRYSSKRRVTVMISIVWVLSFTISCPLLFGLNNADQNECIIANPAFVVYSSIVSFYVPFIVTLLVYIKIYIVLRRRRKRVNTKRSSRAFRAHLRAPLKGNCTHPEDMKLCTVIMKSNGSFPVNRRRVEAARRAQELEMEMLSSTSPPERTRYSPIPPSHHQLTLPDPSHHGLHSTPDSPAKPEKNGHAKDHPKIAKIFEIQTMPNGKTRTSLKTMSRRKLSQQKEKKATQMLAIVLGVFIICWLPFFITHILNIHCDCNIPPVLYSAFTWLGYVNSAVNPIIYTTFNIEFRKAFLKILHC

[6] = target: Histamine H3 receptor (Homo sapiens, UniProt Q9Y5N1); assay: Displacement of [3H]UR-PI294 from human histamine H3 receptor stably expressed in baculovirus infected Sf9 cell membrane co-expressing G-alphai2 and G-beta1gamma2 incubated for 60 mins by scintillation counting analysis; type: cell membranes
Sequence of Histamine H3 receptor (Q9Y5N1 whole entry): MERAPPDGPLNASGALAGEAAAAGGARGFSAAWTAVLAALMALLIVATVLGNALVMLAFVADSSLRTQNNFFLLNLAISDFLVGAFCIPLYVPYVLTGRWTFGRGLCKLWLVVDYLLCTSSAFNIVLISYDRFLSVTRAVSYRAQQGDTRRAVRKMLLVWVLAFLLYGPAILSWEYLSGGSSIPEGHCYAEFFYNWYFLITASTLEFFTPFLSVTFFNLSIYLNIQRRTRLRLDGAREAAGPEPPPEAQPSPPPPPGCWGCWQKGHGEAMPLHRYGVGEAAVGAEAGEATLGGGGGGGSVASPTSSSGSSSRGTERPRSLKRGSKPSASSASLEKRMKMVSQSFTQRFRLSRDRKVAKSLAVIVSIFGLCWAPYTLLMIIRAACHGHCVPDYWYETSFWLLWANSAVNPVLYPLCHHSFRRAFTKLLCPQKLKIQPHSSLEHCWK
Summary of the method: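 hH3R + Gαi2 + Gβ1γ2 expressed in Sf9 membranes. […] Mean ± SEM from N independent experiments in triplicate.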

[7] = target: T1, Histamine H2 receptor; assay: Agonist activity at human histamine H2 receptor stably expressed in baculovirus infected Sf9 cell membrane co-expressing RG-Salpha S incubated for 90 mins by [35S]GTPgammaS binding based liquid scintillation counting method; type: functional, cell membranes
[8] = target: T2, D(3) dopamine receptor; assay: Displacement of [3H]N-methylspiperone from human D3 receptor stably expressed in HEK293T cells co-expressing luciferase and CEK incubated for 140 mins by radioligand competition binding based assay; type: cell-based
[9] = target: T3, D(2) dopamine receptor; assay: Displacement of [3H]N-methylspiperone from human D2 long receptor stably expressed in HEK293T cells co-expressing luciferase and CEK incubated for 140 mins by radioligand competition binding based assay; type: cell-based
[10] = target: T1, Histamine H2 receptor; assay: Displacement of [3H]UR-DE257 from human histamine H2 receptor stably expressed in baculovirus infected Sf9 cell membrane co-expressing RG-Salpha S incubated for 60 mins by scintillation counting analysis; type: cell membranes
[11] = target: Histamine H4 receptor (Homo sapiens, UniProt Q9H3N8)
Sequence of Histamine H4 receptor (Q9H3N8 whole entry): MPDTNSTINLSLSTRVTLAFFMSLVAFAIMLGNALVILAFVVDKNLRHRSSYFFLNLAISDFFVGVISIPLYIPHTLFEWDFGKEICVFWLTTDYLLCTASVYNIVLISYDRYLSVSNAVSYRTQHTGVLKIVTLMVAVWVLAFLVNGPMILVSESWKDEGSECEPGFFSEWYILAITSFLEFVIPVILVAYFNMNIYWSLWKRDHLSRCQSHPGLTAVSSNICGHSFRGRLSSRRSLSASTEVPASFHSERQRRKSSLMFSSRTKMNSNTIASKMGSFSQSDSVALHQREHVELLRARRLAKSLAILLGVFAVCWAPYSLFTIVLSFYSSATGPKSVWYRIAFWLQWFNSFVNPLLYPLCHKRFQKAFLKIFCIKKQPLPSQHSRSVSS

[12] = target: T4, Histamine H2 receptor (Cavia porcellus, UniProt P47747); assay: Agonist activity at histamine H2 receptor in spontaneous beating guinea pig right atrium assessed as increase in heart beat; type: functional, tissue-based, Right cardiac atrium
T4 sequence (P47747 whole entry): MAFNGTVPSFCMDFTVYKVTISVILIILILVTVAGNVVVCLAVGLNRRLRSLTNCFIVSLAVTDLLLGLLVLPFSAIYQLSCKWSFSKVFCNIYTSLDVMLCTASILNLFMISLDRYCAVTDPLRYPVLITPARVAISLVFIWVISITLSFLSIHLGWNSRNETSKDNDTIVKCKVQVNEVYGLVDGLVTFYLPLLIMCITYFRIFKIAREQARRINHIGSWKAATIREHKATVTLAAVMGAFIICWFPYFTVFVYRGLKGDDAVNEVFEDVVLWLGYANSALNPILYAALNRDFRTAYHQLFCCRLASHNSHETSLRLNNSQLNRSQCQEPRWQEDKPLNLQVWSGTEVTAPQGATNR

[13] = target: Histamine H2 receptor (Cavia porcellus) (UniProt P47747); assay: Agonist activity at histamine H2 receptor in spontaneous beating guinea pig right atrium assessed as increase in heart beat at 30 uM relative to histamine; type: functional, tissue-based; conditions: Right cardiac atrium
Sequence of Histamine H2 receptor (Cavia porcellus) (P47747 whole entry): as above

[14] = target: T4, Histamine H2 receptor; assay: Agonist activity at guinea pig histamine H2 receptor stably transfected in HEK293T cells co-expressing NlucN-mGs/gpH2R-NlucC by mini-G protein recruitment assay; type: functional, cell-based
[15] = target: Histamine H2 receptor (Cavia porcellus) (UniProt P47747); assay: Agonist activity at guinea pig histamine H2 receptor stably transfected in HEK293T cells co-expressing NlucN-mGs/gpH2R-NlucC assessed as maximum efficacy at 100 uM by mini-G protein recruitment assay relative to histamine; type: functional, cell-based
[16] = Chemical stability in pH 7.4 buffer measured at 0 to 2 weeks by HPLC analysis; type: physicochemical; conditions: time 0-2 weeks

T1 sequence (P25021 whole entry): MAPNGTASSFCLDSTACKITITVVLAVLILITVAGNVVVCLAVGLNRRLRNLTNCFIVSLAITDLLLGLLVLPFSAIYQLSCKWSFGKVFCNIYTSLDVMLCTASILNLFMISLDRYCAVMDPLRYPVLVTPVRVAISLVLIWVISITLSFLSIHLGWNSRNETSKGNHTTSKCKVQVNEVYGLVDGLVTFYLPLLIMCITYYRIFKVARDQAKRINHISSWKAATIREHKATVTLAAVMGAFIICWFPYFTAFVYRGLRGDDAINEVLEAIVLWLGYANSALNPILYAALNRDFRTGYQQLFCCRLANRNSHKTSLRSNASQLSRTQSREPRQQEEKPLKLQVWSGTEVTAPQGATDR

Compound | pEC50 [1] | pEC50 [2] | pKd [3] | pKi [3] | pEC50 [4] | pEC50 [5] | pKi [6] | pEC50 [7] | pKi [8] | pKi [9] | pKi [10] | pKd [11] | pKi [11] | pEC50 [12] | Emax [13] | pEC50 [14] | Emax [15] | Stability [16]
CC(CNC(=O)/N=C(\N)NCCCc1nnc(N)s1)C1CCCCC1 (stereo not drawn) | 7.97 | 5.87 | 8.35 | 5.13 | 6.87 | < 5.00 | 5.56 | 7.88 | 6.63 | 5.79 | 7.71 | 7.80 | 4.90 |  |  |  |  | 
C[C@@H](NC(=O)/N=C(\N)NCCCc1nnc(N)s1)c1ccccc1 | 7.70 | 5.97 | 8.35 | < 5.00 | 6.55 | < 5.00 | < 5.00 |  | 5.49 | < 5.00 | 7.89 | 7.80 | < 5.00 | 8.54 | 98% | 7.60 | 90% | 
N/C(=N\C(=O)NCCCCCCNC(=O)/N=C(\N)NCCCc1nnc(N)s1)NCCCc1nnc(N)s1 | 7.70 |  | 8.35 | 5.45 | 6.39 | 5.95 | 5.00 | 7.46 |  | 6.02 | 8.28 | 7.80 | < 5.00 |  |  |  |  | 
CC(NC(=O)/N=C(\N)NCCCc1nnc(N)s1)c1cccc(F)c1 (stereo not drawn) | 8.09 | 5.72 | 8.35 | 4.98 | 7.12 | < 5.00 | < 5.00 |  | 6.18 | < 5.00 | 8.09 | 7.80 | < 5.00 | 9.04 | 110% | 8.16 | 93% | 
CCCCCCNC(=O)/N=C(\N)NCCCc1nnc(N)s1 | 8.22 | 6.09 | 8.35 | 5.30 | 5.97 | < 5.00 | < 5.00 |  | 6.23 | < 5.00 | 8.29 | 7.80 | < 5.00 | 8.32 | 106% | 8.64 | 96% | 
Cc1ccc(CC(C)CNC(=O)/N=C(\N)NCCCc2nnc(N)s2)cc1.O=C(O)C(F)(F)F.O=C(O)C(F)(F)F (stereo not drawn) |  | < 5.00 | 8.35 | 5.87 |  |  | 5.63 |  | 5.69 | 5.97 |  | 7.80 | 5.16 | 7.02 |  | 7.83 |  | Stable
